167 variants from the RNAGym collection of RNA variant scans (doi:10.1002/anie.201605470) can be followed below.

The chains are these.
B1: Osa-1-4 twister ribozyme (parent)
chain: CCGCCUAACACUGCCAAUGCCGGUCCCAAGCCCGGAUAAAAGUGGAGGGGGCGG

In this data set the parent is B1. The data set is described as follows: self-cleavage, relative activity (ratio to wild type); higher = more cleavage; co-transcriptional. The method, boiled down: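 Relative activity is the fraction cleaved divided by that of the wild-type ribozyme. The library came from a DNA template for a 54-nucleotide Oryza sativa twister ribozyme, doped at the 48 positions downstream of the cleavage site with 97 % wild-type base and 1 % of each other base. After 2 h of in vitro transcription at 37 °C with co-transcriptional self-cleavage, the RNA was reverse-transcribed with a template-switching oligonucleotide, amplified by PCR and deep-sequenced, and reads with or without upstream sequence gave the cleavage status.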
With A28G C32G, the self-cleavage came to 0.08.
As to A28G C32U, the self-cleavage was 0.05.
As to A28G C32A, the self-cleavage was determined as 0.06.
The result for A28C G23A reads 0.2; that for A28C G23C, 0.05.
The value for A28C G23U was 0.07; that for A28C C27A was 0.09; that for A28C C27G was 0.05.
Consider A28C C27U, for which the self-cleavage turned out to be 0.11.
Turning to A28G C33G, the self-cleavage amounted to 0.05.
In the case of A28G C33A, the self-cleavage was determined as 0.06.
The value for A28G C33U was 0.11; that for A28C G22A was 0.68.
As for A28C G22U, the self-cleavage is 0.4.
On to A28C G22C, for which the self-cleavage is 0.08.
The value for C27U C33G was 0.05; that for C27U C33A was 0.05; that for C27U C33U was 0.13.
Turning to A28G A46G, the self-cleavage amounted to 0.5.
As to A28G A46C, the self-cleavage stood at 0.04.
The result for A28G A46U reads 0.05; that for A28G G19C, 0.05; that for A28G G19A, 0.15.
For A28G G19U, the self-cleavage was 0.08.
As to C27U G47A, the self-cleavage came to 0.88.
For the variant C27U G47U, the self-cleavage came to 0.11.
The result for C27U G47C reads 0.42; that for A28C A39C, 0.93; that for A28C A39G, 0.99.
A28C A39U: the self-cleavage was found to be 1.
As to C27U G49U, the self-cleavage came out at 0.04.
As for C27U G49C, the self-cleavage came out at 0.04.
C27U G49A: the self-cleavage is 0.05.
The result for A28C C31U reads 0.84; that for A28C C31G, 0.09; that for A28C C31A, 0.04.
The result for A28G A40C reads 0.05.
The value for A28G A40G was 0.14; that for A28G A40U was 0.09; that for A28G G23U was 0.05.
In the case of A28G G23C, the self-cleavage was found to be 0.04.
On to A28G G23A, for which the self-cleavage is 0.13.
The result for C27U U43A reads 0.11; that for C27U U43C, 0.1; that for C27U U43G, 0.08.
The result for A28G A41C reads 0.13.
Consider A28G A41G, for which the self-cleavage is 0.14.
The value for A28G A41U was 0.23.
The result for A28C U24C reads 0.18; that for A28C U24G, 0.05.
With A28C U24A, the self-cleavage was determined as 0.14.
With A28C A46C, the self-cleavage came out at 0.06.
As for A28C A46G, the self-cleavage came to 0.07.
The result for A28C A46U reads 0.07; that for C27U G23C, 0.03.
Turning to C27U G23A, the self-cleavage is 0.07.
The result for C27U G23U reads 0.03; that for C27G G49U, 0.04; that for C27G G49C, 0.03.
The result for C27G G49A reads 0.04; that for A28C A8G, 0.17.
For A28C A8C, the self-cleavage amounted to 0.09.
Take A28C A8U: the self-cleavage worked out at 0.1.
Turning to C27U U18A, the self-cleavage turned out to be 0.24.
On to C27U U18C, for which the self-cleavage stood at 0.21.
As to C27U U18G, the self-cleavage came out at 0.37.
As to A28G A29U, the self-cleavage is 0.06.
In the case of A28G A29G, the self-cleavage was 0.08.
Turning to A28G A29C, the self-cleavage is 0.02.
As to C27U G19C, the self-cleavage was 0.04.
The result for C27U G19U reads 0.05; that for C27U G19A, 0.08.
The value for C27U C9A was 0.02; that for C27U C9U was 0.1; that for C27U C9G was 0.09.
The value for C27U G48C was 0.05; that for C27U G48A was 0.04.
For C27U G48U, the self-cleavage worked out at 0.03.
In the case of C27U C52U, the self-cleavage came out at 0.37.
Take C27U C52G: the self-cleavage was 0.25.
In the case of C27U C52A, the self-cleavage was determined as 0.21.
Consider C27G G54U, for which the self-cleavage turned out to be 0.12.
As for C27G G54C, the self-cleavage was 0.04.
The value for C27G G54A was 0.06; that for A28C G34A was 0.69.
A28C G34U: the self-cleavage was found to be 0.51.
With A28C G34C, the self-cleavage turned out to be 0.38.
The value for C27U G54C was 0.12.
The result for C27U G54A reads 0.14; that for C27U G54U, 0.31; that for A28G C27A, 0.06.
The result for A28G C27U reads 0.07.
In the case of A28G C27G, the self-cleavage was 0.1.
The value for A28C G53C was 0.08; that for A28C G53A was 0.78; that for A28C G53U was 0.23.
The result for A28C C9A reads 0.42.
On to A28C C9G, for which the self-cleavage was determined as 0.67.
The result for A28C C9U reads 0.8; that for A28C C25U, 0.91; that for A28C C25A, 0.09.
For the variant A28C C25G, the self-cleavage was 0.09.
The result for C27U C32A reads 0.04; that for C27U C32G, 0.05; that for C27U C32U, 0.06.
The result for C27U G44U reads 0.12; that for C27U G44A, 0.08; that for C27U G44C, 0.1.
Consider A28G G34C, for which the self-cleavage worked out at 0.08.
Consider A28G G34U, for which the self-cleavage turned out to be 0.1.
The result for A28G G34A reads 0.21.
The value for A28C C20U was 1.01.
The result for A28C C20A reads 0.94; that for A28C C20G, 0.31.
As for C27G U43G, the self-cleavage is 0.06.
The result for C27G U43C reads 0.06; that for C27G U43A, 0.08; that for A28C G48A, 0.09.
As to A28C G48U, the self-cleavage amounted to 0.07.
Consider A28C G48C, for which the self-cleavage amounted to 0.08.
Take C27G G51U: the self-cleavage amounted to 0.04.
The result for C27G G51C reads 0.02; that for C27G G51A, 0.05.
Turning to A28C G44U, the self-cleavage was determined as 0.75.
A28C G44A: the self-cleavage stood at 0.95.
The value for A28C G44C was 0.95; that for C27U G50U was 0.12; that for C27U G50C was 0.09.
Consider C27U G50A, for which the self-cleavage was 0.18.
The value for A28C G54C was 0.86; that for A28C G54A was 0.91.
The result for A28C G54U reads 0.95; that for C27U G13U, 0.01; that for C27U G13A, 0.04.
C27U G13C: the self-cleavage was determined as 0.01.
The result for A28C A7U reads 0.07.
As to A28C A7G, the self-cleavage is 0.2.
A28C A7C: the self-cleavage is 0.06.
Regarding A28C U18C, the self-cleavage is 0.72.
The value for A28C U18G was 1.01; that for A28C U18A was 0.96.
The value for A28C C52G was 0.93; that for A28C C52U was 1.01.
Turning to A28C C52A, the self-cleavage came to 0.68.
The value for A28G A36U was 0.36; that for A28G A36G was 0.45; that for A28G A36C was 0.09.
Regarding A28C A41U, the self-cleavage turned out to be 0.98.
As for A28C A41C, the self-cleavage was 0.91.
In the case of A28C A41G, the self-cleavage was 0.82.
The value for A28C A40G was 0.68; that for A28C A40U was 0.55.
As for A28C A40C, the self-cleavage is 0.08.
The result for C27U U24A reads 0.04; that for C27U U24C, 0.06; that for C27U U24G, 0.01.
For the variant A28G A8G, the self-cleavage was found to be 0.19.
For the variant A28G A8U, the self-cleavage is 0.07.
As for A28G A8C, the self-cleavage was 0.05.
The value for A28G G22U was 0.1; that for A28G G22A was 0.14; that for A28G G22C was 0.06.
The value for C27U G22A was 0.12; that for C27U G22U was 0.06; that for C27U G22C was 0.03.
For A28G A38G, the self-cleavage came out at 0.22.
The result for A28G A38U reads 0.23.
